Data as given in ChEMBL document CHEMBL3745596, “Chlorophenoxy aminoalkyl derivatives as histamine H(3)R ligands and antiseizure agents” (Bioorg Med Chem, 2016).
The source made the active and inactive calls.

Key:
Mus musculus [1] = assay: Neurotoxicity in CF1 albino mouse at 50 mg/kg, ip after 4 hrs by rotarod test; format: toxicity, organism-based; conditions: in vivo
Procedure, shortened: (§1)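 Rotarod neurotoxicity in male albino CF-1 mice dosed ip with compound suspended in 0.5% methylcellulose. Animal placed on a 1 inch diameter knurled plastic rod rotating at 6 rpm. Neurotoxicity scored when the animal falls off three times within 1 min. Readout is number of animals toxic/number tested at the stated time after dosing. TD50 with 95% confidence interval from the quantitative study.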

Mus musculus [2] = assay: Neurotoxicity in CF1 albino mouse at 100 mg/kg, ip after 4 hrs by rotarod test; format: toxicity, organism-based; conditions: in vivo; procedure, shortened: as §1
Mus musculus [3] = assay: Anticonvulsant activity in CF1 albino mouse assessed as protection against maximal electroshock-induced seizure at 100 mg/kg, ip after 4 hrs; format: functional, organism-based
Procedure, shortened: (§2)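 Male CF-1 mice dosed ip as suspension in 0.5% methylcellulose. Corneal electrodes deliver 60 Hz alternating current, 50 mA for […], after a drop of 0.5% tetracaine HCl in 0.9% NaCl per eye. Protection means abolition of hindlimb tonic extension; scored as protected/tested, or ED50 with 95% confidence interval.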

Mus musculus [4] = assay: Anticonvulsant activity in CF1 albino mouse assessed as protection against maximal electroshock-induced seizure at 30 mg/kg, ip after 0.5 hrs; format: functional, organism-based; procedure, shortened: as §2
Mus musculus [5] = assay: Neurotoxicity in CF1 albino mouse at 3 mg/kg, ip after 0.5 hrs by rotarod test; format: toxicity, organism-based; conditions: in vivo; procedure, shortened: as §1
Mus musculus [6] = assay: Neurotoxicity in CF1 albino mouse at 30 mg/kg, ip after 4 hrs by rotarod test; format: toxicity, organism-based; conditions: in vivo; procedure, shortened: as §1
Mus musculus [7] = assay: Anticonvulsant activity in CF1 albino mouse assessed as protection against maximal electroshock-induced seizure at 3 mg/kg, ip after 0.5 hrs; format: functional, organism-based; procedure, shortened: as §2
Mus musculus [8] = assay: Neurotoxicity in CF1 albino mouse at 10 mg/kg, ip after 0.5 hrs by rotarod test; format: toxicity, organism-based; conditions: in vivo
Procedure, shortened: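 Rotarod neurotoxicity in male CF-1 mice dosed ip as 0.5% methylcellulose suspension: mouse placed on 1 inch knurled rod rotating at 6 rpm; toxicity when the animal falls off three times within 1 min, with other signs noted. Scored as toxic/tested at 0.5 h and 4 h.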

Mus musculus [9] = assay: Neurotoxicity in CF1 albino mouse assessed as death at 300 mg/kg, ip after 0.5 hrs by rotarod test; format: toxicity, organism-based; conditions: in vivo
Procedure, shortened: (§3)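 Male albino CF-1 mice dosed ip with compound suspended in 0.5% methylcellulose, then placed on a 1-inch knurled plastic rod turning at 6 rpm. A fall three times within 1 min counted as neurotoxicity. Observations were made at 0.5 h and 4 h after dosing. Result given as animals showing toxicity per animals tested, with the kind of toxicity recorded.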

Mus musculus [10] = assay: Neurotoxicity in CF1 albino mouse at 50 mg/kg, ip after 1 hr by rotarod test; format: toxicity, organism-based; conditions: in vivo; procedure, shortened: as §1
Mus musculus [11] = assay: Neurotoxicity in CF1 albino mouse at 30 mg/kg, ip after 0.5 hrs by rotarod test; format: toxicity, organism-based; conditions: in vivo; procedure, shortened: as §1
Mus musculus [12] = assay: Anticonvulsant activity in CF1 albino mouse assessed as protection against subcutaneous pentetrazole-induced seizure at 30 mg/kg, ip after 4 hrs; format: functional, organism-based
Procedure, shortened: (§4)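 Male CF-1 mice, ip in 0.5% methylcellulose; pentetrazole at CD97 (85 mg/kg) injected subcutaneously in a loose fold of neck skin. Observed 30 min; absence of even a threshold seizure (single clonic spasm lasting at least 5 s) counted as protection. Scored protected/tested, or ED50.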

Mus musculus [13] = assay: Neurotoxicity in CF1 albino mouse at 300 mg/kg, ip after 4 hrs by rotarod test; format: toxicity, organism-based; conditions: in vivo; procedure, shortened: as §1
Histamine H3 receptor = Histamine H3 receptor (Homo sapiens, UniProt Q9Y5N1); assay: Displacement of [3H]-Nalpha-methylhistamine from human recombinant histamine H3 receptor expressed in HEK293 cells after 90 mins; format: cell-based
Sequence of Histamine H3 receptor (Q9Y5N1 whole entry): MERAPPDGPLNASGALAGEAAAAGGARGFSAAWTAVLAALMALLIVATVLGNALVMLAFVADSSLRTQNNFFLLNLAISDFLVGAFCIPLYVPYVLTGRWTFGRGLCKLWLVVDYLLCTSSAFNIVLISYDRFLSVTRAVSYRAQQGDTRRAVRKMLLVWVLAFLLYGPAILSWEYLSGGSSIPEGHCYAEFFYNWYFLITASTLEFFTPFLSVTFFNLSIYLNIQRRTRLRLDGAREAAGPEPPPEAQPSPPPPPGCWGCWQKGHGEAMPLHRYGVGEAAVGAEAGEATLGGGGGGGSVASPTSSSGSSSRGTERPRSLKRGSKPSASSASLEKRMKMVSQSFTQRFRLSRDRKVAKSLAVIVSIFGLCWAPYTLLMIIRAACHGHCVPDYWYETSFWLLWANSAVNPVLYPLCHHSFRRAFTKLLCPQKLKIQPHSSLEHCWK

Mus musculus [14] = assay: Anticonvulsant activity in CF1 albino mouse assessed as protection against maximal electroshock-induced seizure at 10 mg/kg, ip after 0.5 hrs; format: functional, organism-based; procedure, shortened: as §2
Rattus norvegicus = assay: Anticonvulsant activity in Sprague-Dawley rat assessed as protection against maximal electroshock-induced seizure at 30 mg/kg, po; format: functional
Mus musculus [15] = assay: Anticonvulsant activity in CF1 albino mouse assessed as protection against maximal electroshock-induced seizure at 100 mg/kg, ip after 0.5 hrs; format: functional, organism-based; procedure, shortened: as §2
Mus musculus [16] = assay: Anticonvulsant activity in CF1 albino mouse assessed as protection against 6 Hz-psychomotor-induced seizure at 50 mg/kg, ip after 0.25 hrs; format: functional, organism-based
Procedure, shortened: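 Male CF-1 mice, ip suspension in 0.5% methylcellulose. Corneal stimulation 0.2 ms monopolar rectangular pulses at 6 Hz, 32 mA for 3 s via constant-current device; mice without minimal clonic phase seizure counted protected. Groups of four; read at 0.25, 0.5, 1, 2, 4 h; result as protected/tested.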

Mus musculus [17] = assay: Neurotoxicity in CF1 albino mouse at 50 mg/kg, ip after 2 hrs by rotarod test; format: toxicity, organism-based; conditions: in vivo; procedure, shortened: as §1
Mus musculus [18] = assay: Anticonvulsant activity in CF1 albino mouse assessed as protection against maximal electroshock-induced seizure at 30 mg/kg, ip after 4 hrs; format: functional, organism-based; procedure, shortened: as §2
Mus musculus [19] = assay: Anticonvulsant activity in CF1 albino mouse assessed as protection against subcutaneous pentetrazole-induced seizure at 30 mg/kg, ip after 0.5 hrs; format: functional, organism-based; procedure, shortened: as §4
Mus musculus [20] = assay: Neurotoxicity in CF1 albino mouse assessed as unable to grasp rotarod and death at 100 mg/kg, ip after 0.5 hrs by rotarod test; format: toxicity, organism-based; conditions: in vivo; procedure, shortened: as §3
Mus musculus [21] = assay: Anticonvulsant activity in CF1 albino mouse assessed as protection against subcutaneous pentetrazole-induced seizure at 100 mg/kg, ip after 4 hrs; format: functional, organism-based; procedure, shortened: as §4
Mus musculus [22] = assay: Anticonvulsant activity in CF1 albino mouse assessed as protection against subcutaneous pentetrazole-induced seizure at 100 mg/kg, ip after 0.5 hrs; format: functional, organism-based; procedure, shortened: as §4
[23] = Antiproliferative activity against human IMR32 cells assessed as cell viability after 48 hrs by formazan EZ4U dye based assay; conditions: IMR-32, 48 h
Procedure, shortened: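 HEK-293 (1.5 × 10⁴/well) or IMR-32 (2 × 10⁴/well) cells in DMEM with 10% FBS, 37 °C, 5% CO₂, grown 24 h to about 60% confluence; compounds 0.01–250 µM final, DMSO at most 1%, 48 h.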

| SMILES | Activity (Mus musculus [2]) | Activity (Mus musculus [3]) | Activity (Mus musculus [4]) | Activity (Mus musculus [5]) | Activity (Mus musculus [6]) | Activity (Mus musculus [7]) | Activity (Mus musculus [8]) | Activity (Mus musculus [9]) | Activity (Mus musculus [11]) | Activity (Mus musculus [12]) | Activity (Mus musculus [13]) | Ki (Histamine H3 receptor) [µM] | Activity (Mus musculus [14]) | Activity (Rattus norvegicus) | Activity (Mus musculus [15]) | Activity (Mus musculus [18]) | Activity (Mus musculus [19]) | Activity (Mus musculus [20]) | Activity (Mus musculus [21]) | Activity (Mus musculus [22]) | further results |
| --- | --- | --- | --- | --- | --- | --- | --- | --- | --- | --- | --- | --- | --- | --- | --- | --- | --- | --- | --- | --- | --- |
| CC1CCN(CCCCCCOc2cccc(Cl)c2)CC1.O=C(O)C(=O)O | Non-toxic | Active | Active | Non-toxic | Non-toxic | inactive | Non-toxic | Toxic | Non-toxic | inactive | Non-toxic | 0.412 | inactive | 25% | Active | inactive | inactive | – | – | – | Activity (Mus musculus [1]): Non-toxic; Activity (Mus musculus [10]): Non-toxic; Activity (Mus musculus [16]): Active; Activity (Mus musculus [17]): Non-toxic |
| CC1CCCN(CCCCCCCOc2cccc(Cl)c2)C1.O=C(O)C(=O)O (stereo not drawn) | Non-toxic | Active | inactive | – | Non-toxic | – | – | Toxic | Non-toxic | inactive | Non-toxic | 0.466 | – | – | Active | inactive | inactive | Toxic | inactive | inactive | – |
| Clc1ccc(OCCCCCN2CCCCC2)cc1.O=C(O)C(=O)O | Non-toxic | – | Active | Non-toxic | Non-toxic | inactive | Non-toxic | Toxic | Non-toxic | inactive | Non-toxic | 0.427 | inactive | inactive | Active | inactive | inactive | Toxic | inactive | inactive | – |
| Clc1cccc(OCCCCCCCN2CCCCCC2)c1.O=C(O)C(=O)O | Non-toxic | inactive | inactive | – | Non-toxic | – | – | – | Non-toxic | inactive | Non-toxic | > 150 | – | – | Active | inactive | inactive | – | inactive | – | – |
| COc1cccc2c1C(=O)c1c(O)c3c(c(O)c1C2=O)C[C@@](O)(C(=O)CO)C[C@@H]3O[C@H]1C[C@H](N)[C@H](O)[C@H](C)O1 [DOXORUBICIN] | – | – | – | – | – | – | – | – | – | – | – | – | – | – | – | – | – | – | – | – | IC50 [23]: 0.0051 µM |
